Data set [1] in a line: Cytotoxicity against human HepG2(2.2.15) cells by MTT assay. The class given is cell-based.
The test system of data set [2] is Rattus norvegicus. Put plainly: Half life in fasted Sprague-Dawley rat plasma at 5 mg/kg, iv by LC/MS/MS analysis. The class given is ADME, organism-based. Also noted: dose 5 mg/kg, route intravenous. Conditions: in vivo. In a few lines: (§1)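 Male Sprague-Dawley rats, 3 per treatment, carried jugular cannulae and were fasted 12 h with water. Compound was formulated at 2 mg/mL in 1:1 NMP:Solutol HS15 diluted with saline. Dosing was 5 mg/kg iv or 25 mg/kg oral gavage. Blood was drawn predose and at 5, 15, 30 min, 1, 3 and 6 h. Plasma was quantified by LC-MS/MS against an 8-point standard curve.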

Data set [3] deals with Rattus norvegicus. Put plainly: Volume of distribution at steady state in fasted Sprague-Dawley rat at 5 mg/kg, iv by LC/MS/MS analysis. It is filed as ADME, organism-based. Further details: dose 5 mg/kg, route intravenous. The note with it: in vivo. The essentials: as §1
Data set [4] relates to Rattus norvegicus. The data set can be described thus: Oral bioavailability in fasted Sprague-Dawley rat at 25 mg/kg after 6 hrs by LC/MS/MS analysis. Conditions: in vivo. The class given is ADME, organism-based. In a few lines: as §1
Data set [5] has as its system Rattus norvegicus. The data set can be described thus: Total body clearance in fasted Sprague-Dawley rat at 5 mg/kg, iv by LC/MS/MS analysis. It is filed as ADME, organism-based. Also noted: dose 5 mg/kg, route intravenous. Conditions: in vivo. In a few lines: as §1
For data set [6], the system named is Rattus norvegicus. The data set can be described thus: Cmax in fasted Sprague-Dawley rat plasma at 25 mg/kg, po after 6 hrs by LC/MS/MS analysis. It is filed as ADME, organism-based. Further details: dose 25 mg/kg, route oral. The note with it: in vivo. In a few lines: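 Male rats, 3 per treatment, fitted with jugular vein cannulae two days before dosing and fasted 12 h (water allowed). Compound given by gavage at 25 mg/kg, formulated at 2 mg/mL in 1:1 NMP:Solutol HS15 diluted with saline. Blood taken predose and at 5, 15, 30 min, 1, 3 and 6 h. Plasma quantified by LC/MS against an 8-point standard curve; Cmax calculated by standard methods.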

Each structure is given as a SMILES string.

Consider `Cc1ccc(C2=CC(c3c(F)cccc3Cl)n3ncnc3N2)cc1C` (stereo unspecified), for which the 50% cytotoxic concentration (CC50) in data set [1] was > 50 µM.

In turn, `Fc1cccc(F)c1C1C=C(c2ccc(Cl)cc2)Nc2ncnn21` (stereo unspecified) registered a t1/2 in the data set with Rattus norvegicus [2] of 2.4 h. Moreover, in the data set on Rattus norvegicus [3], the distribution volume (Vdss) worked out at 2.6 L/kg. This molecule also returned a F in the data set with Rattus norvegicus [4] of 42%. The molecule further came in with a CL in the data set with Rattus norvegicus [5] of 17 mL/min/kg. In the data set on Rattus norvegicus [6], this molecule registered a peak concentration (Cmax) of 1937 ng/mL.

(Values after ChEMBL document CHEMBL1811844, “Design, synthesis, and biological evaluation of triazolo-pyrimidine derivatives as novel inhibitors of hepatitis B virus surface antigen (HBsAg) secretion” (J Med Chem, 2011).)
